Counter-ions that a name gives are not always drawn. Like-named read-outs stand apart in the source and are kept apart here.
Key:
[1] = test system: MDR1-MDCK cell monolayer; test: Permeability and efflux in MDR1-MDCK cell monolayer; format: in vitro ADME
[2] = Mouse pharmacokinetics, single IP dose 10 mg/kg; format: in vivo, CD-1 mice
[3] = test system: brain GlcCer; conditions: normal mice, 60 mg/kg; cited from earlier work
[4] = Stability to mouse liver microsomes; format: in vitro ADME; conditions: CD-1, mouse, pH 7.4
How it was run: (§1)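 Test compound at 1 μM with 0.5 mg/mL liver microsomes (CD-1 mouse or human), 1.7 mM β-NADPH, 0.1 M phosphate pH 7.4, 3.3 mM MgCl₂, 37 °C, final DMSO <0.1%. Aliquots at 0–60 min (seven points) were quenched in cold acetonitrile with internal standard. Parent remaining was measured by LC-MS/MS. Half-life was taken from ln(remaining) versus time.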

[5] = Stability to human liver microsomes; format: in vitro ADME; conditions: pH 7.4
How it was run: as §1

[6] = test system: P-glycoprotein (MDR1); test: Permeability and efflux in MDR1-MDCK cell monolayer; format: in vitro ADME; conditions: dog, MDCK-MDR1
[7] = format: in vivo, D409V/D409V mice of C57BL/6 background; conditions: both, C57BL/6 (Gba D409V/D409V), mouse, ip, 10 mg/kg
How it was run: (§2)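 Gba D409V/D409V mice (C57BL/6 background) received CBE 25 mg/kg IP daily for 14 days from postpartum day 15. Test compound (10 mg/kg qd IP, citrate-saline) or buffer alone was coadministered; 8–11 mixed-gender mice per group. Sacrifice was 2 h after final dose. Brain GlcCer and GlcSph were separated from galactosyl analogues and quantified by LC-MS/MS. Values were normalised to tissue weight (pmol/mg) relative to vehicle controls; Student's t test.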

[8] = test system: brain GlcCer and GlcSph; format: in vivo, D409V/D409V mice of C57BL/6 background; conditions: CBE mice
How it was run: as §2

[9] = test system: brain GlcCer; test: In vivo reduction of brain glucosylceramide in normal mice; conditions: normal C57BL/6 mice, IP
How it was run: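 Female or male C57BL/6 mice, 6–8 weeks old, on regular chow, given test compound or vehicle IP daily for 3 days. Injection volume was 1% of body weight. Two dose-response runs were done: 30, 10, 1 mg/kg and 1.0–0.03 mg/kg. Whole brain was homogenised in sucrose buffer, then chloroform/methanol extracted and subjected to alkaline methanolysis. Extract was normalised to 2 μmol phospholipid phosphate. GlcCer was quantified by HPTLC against standards.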

[10] = mouse, IP, 10 mg/kg, single dose

| Structure (SMILES) | brain AUC [2, 10] [ng·h/g] | half-life at 1 μM [4] [min] | half-life at 1 μM [5] [min] | Papp A→B [6] [×10⁻⁶ cm/s] | Papp B→A [6] [×10⁻⁶ cm/s] | concentration at 2 h ([7]; brain) [ng/g] | concentration at 2 h ([7]; spleen) [ng/g] | reduction in brain GlcCer ([8]; IP 10 mg/kg qd for 14 days) [%] | reduction in brain GlcSph ([8]; IP 10 mg/kg qd for 14 days) [%] | also measured |
| --- | --- | --- | --- | --- | --- | --- | --- | --- | --- | --- |
| O=C(CC1Cc2ccccc2C1)N[C@H](CN1CCCC1)[C@H](O)c1ccc2c(c1)OCCO2 [Compound 2] | 36 | – | – | – | – | – | – | – | – | efflux ratio ([1]; MDR1-MDCK cell monolayer): 298; Papp A-B ([1]; MDR1-MDCK cell permeability): 0.14 ×10⁻⁶ cm/s; Papp B-A ([1]; MDR1-MDCK cell permeability): 40.8 ×10⁻⁶ cm/s; cumulative B/P ratio (brain AUC/plasma AUC) [2, 10]: 0.11; plasma AUC [2, 10]: 317 ng·h/mL; reduction in brain GlcCer [3]: 17% |
| CC(C)(NC(=O)O[C@@H]1CN2CCC1CC2)c1csc(-c2ccc(F)cc2)n1 [Compound 3, reference compound] | 6188 | > 60 | > 60 | 0.58 | 49 | 493 | 4570 | 26 | 35 | AUC ([2]; female, CD-1, mouse, plasma, ip, 10 mg/kg): 7160 ng·h/mL |
| O=C(CC1Cc2ccccc2C1)N[C@H](CN1CCCC1)[C@H](O)c1ccc(OC(F)(F)F)cc1 [Compound 17, 2-(2,3-Dihydro-1H-inden-2-yl)-N-((1R,2R)-1-hydroxy-3-(pyrrolidin-1-yl)-1-(4-(trifluoromethoxy)phenyl)propan-2-yl)acetamide] | 1046 | 37 | – | 0.95 | 56.6 | 134 | 4880 | 19 | 39 | increase in overall brain exposure vs 2 ([2]; mouse, IP, 10 mg/kg, brain AUC relative to 2): ~30 fold; total brain exposure (AUC) as percentage of that of Genz-682452 ([2]; mouse, single 10 mg/kg IP dose): about 20%; reduction in brain GlcCer ([9]; 1 mg/kg for 3 days): about 34%; reduction in brain GlcCer (printed as negative change) ([9]; 30 mg/kg for 3 days): −41%; effect on brain levels of galactosylceramide and galactosylsphingosine ([8]; selectivity vs galactosylceramide synthase, data not shown): lack of effect |
| CCCCCCCC(=O)N[C@H](CN1CCCC1)[C@H](O)c1ccc2c(c1)OCCO2 [eliglustat, eliglustat tartrate, reference compound] | – | – | 12.5 | – | – | – | – | – | – | activity on brain glycosphingolipids in CBE mouse assay ([8]; IP 10 mg/kg qd for 14 days): inactive |

From PMC7919060 (ACS chemical neuroscience, 2020)
